From ChEMBL document CHEMBL1275449, “Potent in vitro antifungal activities of naturally occurring acetylenic acids” (Antimicrob Agents Chemother, 2008)
Calls of active or inactive are those of the source.

Assays:
Assay type in all cases: functional, organism-based
Candida albicans [1] = experiment: Antifungal activity against Fluconazole resistant Candida albicans isolate 1 at 198.1 uM after 48 hrs by CLSI method
In short: (§1)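 Candida in CLSI broth microdilution. Saline colony suspension set to 1.5 × 10³ CFU/ml (final) in MOPS-buffered RPMI 1640, pH 7.0. Test agent given as twofold serial dilutions in 20% DMSO-saline, duplicate wells. 35°C for 48 h. Growth read as OD530 before and after incubation. Percent inhibition scored at the highest test concentration.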

Candida albicans [2] = experiment: Antifungal activity against Candida albicans ATCC 200955 at 198.1 uM after 48 hrs by CLSI method
In short: (§2)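 Candida inocula came from 24–72-h SD agar colonies suspended in saline. They were diluted by OD630 standard curve into RPMI 1640 (0.2% dextrose, 0.03% glutamine, 0.165 M MOPS, pH 7.0) to 1.5 × 10³ CFU/ml. Compounds were run as 11 twofold dilutions in 20% DMSO-saline, in duplicate, at 35°C for 48 h, with OD530 read before and after. Percent growth at the top concentration, IC50, MIC, and MFC (SD agar plating) were derived.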

Aspergillus fumigatus [3] = experiment: Antifungal activity against Aspergillus fumigatus ATCC 90906 at 198.1 uM after 48 hrs by CLSI method
Cryptococcus neoformans [4] = experiment: Antifungal activity against Cryptococcus neoformans ATCC 90113 at 187.7 uM after 72 hrs by CLSI method
In short: (§3)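 SD broth replaced RPMI because growth in RPMI was poor; other CLSI conditions were kept. Inoculum was 1.5 × 10³ CFU/ml from colonies on SD agar, checked by plating. Twofold serial dilutions (11 concentrations) in 20% DMSO-saline were tested in duplicate. OD530 was read before and after incubation at 35°C for 72 h. Percent growth gave IC50; the MIC is the lowest concentration with no detectable growth.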

Candida albicans [5] = experiment: Antifungal activity against Candida albicans ATCC 200955 at 187.7 uM after 48 hrs by CLSI method; in short: as §2
Trichophyton rubrum = experiment: Antifungal activity against Trichophyton rubrum ATCC MYA-4438 at 187.7 uM after 5 days by CLSI method
Candida tropicalis = experiment: Antifungal activity against Candida tropicalis ATCC 750 at 187.7 uM after 48 hrs by CLSI method
In short: (§4)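 Yeast suspensions made from 3-5 colonies off 24-72 h SD agar plates in saline. They were diluted by OD630 standard curve in RPMI 1640 (0.2% dextrose, 0.03% glutamine, 0.165 M MOPS, pH 7.0) to 1.5 × 10³ CFU/ml. Twofold dilutions (11 concentrations, 20% DMSO-saline) run in duplicate. OD530 read before and after 35°C, 48 h. Line values are top test concentrations; no-growth endpoints give MIC/MFC.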

Aspergillus fumigatus [6] = experiment: Antifungal activity against Aspergillus fumigatus ATCC 204305 at 187.7 uM after 48 hrs by CLSI method
Aspergillus niger = experiment: Antifungal activity against Aspergillus niger ATCC 16404 at 187.7 uM after 48 hrs by CLSI method
Candida albicans [7] = experiment: Antifungal activity against Fluconazole resistant Candida albicans isolate 1 at 168.9 uM after 48 hrs by CLSI method; in short: as §1
Cryptococcus neoformans [8] = experiment: Antifungal activity against Cryptococcus neoformans ATCC 66031 at 168.9 uM after 72 hrs by CLSI method; in short: as §3
Candida parapsilosis [9] = experiment: Antifungal activity against Candida parapsilosis ATCC 22019 at 168.9 uM after 48 hrs by CLSI method; in short: as §4
Candida albicans [10] = experiment: Antifungal activity against Candida albicans ATCC 14053 at 168.9 uM after 48 hrs by CLSI method
Pichia kudriavzevii [11] = experiment: Antifungal activity against Candida krusei ATCC 6258 at 168.9 uM after 48 hrs by CLSI method; in short: as §2
Candida albicans [12] = experiment: Antifungal activity against Candida albicans ATCC 200955 at 169.8 uM after 48 hrs by CLSI method; in short: as §2
Candida albicans [13] = experiment: Antifungal activity against Candida albicans ATCC 32354 at 169.8 uM after 48 hrs by CLSI method; in short: as §2
Candida albicans [14] = experiment: Antifungal activity against Fluconazole resistant Candida albicans isolate 1 at 169.8 uM after 48 hrs by CLSI method; in short: as §1
Candida parapsilosis [15] = experiment: Antifungal activity against Candida parapsilosis ATCC 22019 at 169.8 uM after 48 hrs by CLSI method; in short: as §4
Cryptococcus neoformans [16] = experiment: Antifungal activity against Cryptococcus neoformans ATCC 66031 at 169.8 uM after 72 hrs by CLSI method; in short: as §3
Pichia kudriavzevii [17] = experiment: Antifungal activity against Candida krusei ATCC 6258 at 169.8 uM after 48 hrs by CLSI method; in short: as §2
Candida parapsilosis [18] = experiment: Antifungal activity against Candida parapsilosis ATCC 22019 at 9.4 uM after 48 hrs by CLSI method; in short: as §1
Aspergillus fumigatus [19] = experiment: Antifungal activity against Aspergillus fumigatus ATCC 204305 at 9.4 uM after 48 hrs by CLSI method
In short: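 Aspergillus growth on 1–6-week potato dextrose slants scraped and Miracloth-filtered. Inoculum sized by OD630 curve to 2.7 × 10⁴ CFU/ml (final) in 5% Alamar blue-RPMI 1640 (MOPS, pH 7.0). Duplicate twofold dilutions from 20% DMSO-saline. 35°C for 48 h. Fluorescence 544/590 nm read before and after. Percent inhibition taken at the highest test concentration.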

Measured: Activity

CCCCCCCCCC#CCCCCC(=O)O
inactive: Candida albicans [1] | Candida albicans [2] | Aspergillus fumigatus [3]

CCCCCCCCCCC#CCCCCC(=O)O
inactive: Cryptococcus neoformans [4] | Candida albicans [5] | Trichophyton rubrum | Candida tropicalis | Aspergillus fumigatus [6] | Aspergillus niger

CCCCCC#CCC#CCC#CCC#CCCCC(=O)O
inactive: Candida albicans [7] | Cryptococcus neoformans [8] | Candida parapsilosis [9] | Candida albicans [10] | Pichia kudriavzevii [11]

CCCCCCCCCCCCC#CCCCCC(=O)O [6-NONADECYNOIC ACID]
inactive: Candida albicans [12] | Candida albicans [13] | Candida albicans [14] | Candida parapsilosis [15] | Cryptococcus neoformans [16] | Pichia kudriavzevii [17]

CC(=O)N1CCN(c2ccc(OCC3COC(Cn4ccnc4)(c4ccc(Cl)cc4Cl)O3)cc2)CC1 (configuration not stated) [KETOCONAZOLE]
inactive: Candida parapsilosis [18] | Aspergillus fumigatus [19]
